Sampled rows, rich in hits. Any-hit rate of the full collection: about 3.7%.
FXN GAA850 act – activators of GAA850 frataxin (FXN) promoter; HEK293 lucGAA850 FXN promoter luciferase reporter, 24 h; percent of 10 µM SAHA response; activation, % at 6 µM; 360,000 compounds, 0.56% hits;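 active = activation above the average of all compounds screened plus 3 SD, cutoff fixed separately per campaign, cut at about 7.5% in these data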
SR-BI DiI inh – mouse SR-BI HDL lipid transfer inhibition | Q61009 | ldlA[mSR-BI] CHO cells, DiI-HDL uptake fluorescence, 3 h | inhibition, % at 12.5 µM | 320,000 compounds, 0.96% hits | AID 488896;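 active = mean replicate inhibition of at least 70% and a set share of replicates each scoring 70 or more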
AHR activator – activators of human aryl hydrocarbon receptor. AHR-responsive luciferase reporter cells, luminescence. activation, % at 5 µM. 320,000 compounds, 2.5% hits; in the data active = activation above about 47%
SR-BI DiI-HDL act – activators of SR-BI mediated HDL lipid uptake; CHO ldlA[mSR-BI] cells, DiI-HDL uptake fluorescence, 3 h; 100 = double the neutral-control signal; activation, % at 12.5 µM; 320,000 compounds, 0.096% hits;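 active = mean replicate activation of at least 60% and every replicate at or above 60%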
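Test system: SR-BI-overexpressing, LDLR-lacking CHO cells; Also added: labelled HDL, 10 µg/mL; Measured by: bottom-read cell fluorescence after medium removal, ex 550/em 595 nm; Timing: 3 h uptake period with compound, 37 °C; Buffer or medium: F12, 0.5% BSA, 25 mM HEPES; Doses: single compound concentration, delivered by pin transfer.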
JMJD2C inh – inhibitors of human GASC-1 (JMJD2C) demethylase | Q9H3R0 | GST-JMJD2C(1-420) H3K9me3 demethylation, DELFIA europium | inhibition, % at 2.35 µM | 330,000 compounds, 0.069% hits | AID 2099;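 active = more than half of a compound's replicate wells show inhibition beyond 50%, single wells judged on their own value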;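 note: signal counts dimethyl H3K9 product captured on neutravidin plate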
Target sequence (Q9H3R0 1-420 limits assumed): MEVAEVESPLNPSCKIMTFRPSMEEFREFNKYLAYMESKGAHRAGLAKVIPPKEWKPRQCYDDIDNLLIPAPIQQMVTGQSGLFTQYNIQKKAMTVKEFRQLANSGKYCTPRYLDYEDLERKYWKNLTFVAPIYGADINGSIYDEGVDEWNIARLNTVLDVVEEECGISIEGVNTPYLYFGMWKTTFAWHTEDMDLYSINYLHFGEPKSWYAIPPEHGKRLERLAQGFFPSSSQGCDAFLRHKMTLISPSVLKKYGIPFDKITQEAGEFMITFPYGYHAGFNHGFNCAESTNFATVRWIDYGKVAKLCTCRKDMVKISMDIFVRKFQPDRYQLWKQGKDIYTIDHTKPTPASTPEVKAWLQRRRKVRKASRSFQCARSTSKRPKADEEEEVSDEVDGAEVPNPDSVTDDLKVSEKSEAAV
GAA30 counter – GAA30 FXN promoter activation counter-screen; HEK293 lucGAA30 FXN promoter luciferase, 24 h; DMSO = 0%, 5 µM ipriflavone = 100%; 1,900 compounds, 66% hits; shares compounds with FXN GAA850 act; activation, % at 6 µM; AID 588350;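 active = mean activation above the mean of solvent-only control wells plus 3 SD, cut at about 22% in these data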;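 note: counterscreen of GAA850 promoter hits where activity marks nonselective or luminescence artifacts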
GAA850 confirm – confirmation of GAA850 frataxin (FXN) promoter activators; shares compounds with FXN GAA850 act; HEK293 lucGAA850 FXN promoter luciferase reporter, 24 h; 100% = activation by SAHA; activation, % at 6 µM; 1,900 compounds, 86% hits; AID 588351;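 active = mean activation above a set limit taken from the primary screen, cut at about 8% in these data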
A number is an active result; – = inactive; · = no result given.

SMILES | FXN GAA850 act | SR-BI DiI inh | AHR activator | SR-BI DiI-HDL act | JMJD2C inh | GAA30 counter | GAA850 confirm
Cc1nc2ccccn2c(=O)c1NC(=O)c1cccc2ccccc12 | – | – | – | – | – | · | ·
CC(=O)NCCC(=O)Nc1nc(-c2c[nH]c3ccccc23)cs1 | – | – | · | – | – | · | ·
c1ccc(C2=Nn3c(nnc3-c3cc(-c4ccccc4)n[nH]3)SC2)cc1 | 8.3 | – | – | – | – | 41.4 | 23.3
Cc1cccc(N2CCN(C(=O)c3c(-c4ccccc4)noc3C)CC2)c1C | – | – | – | – | – | · | ·
NC(=O)c1cc(S(=O)(=O)Nc2ccccc2)cs1 | – | – | – | – | – | · | ·
COc1cc(/C=C2\C=CC(=O)O2)cc(OC)c1 | – | – | – | – | – | · | ·
CC(C)(C)N(Cc1ccccc1)C(=O)COC(=O)CN1C(=O)C2CC=CCC2C1=O (stereo not given) | – | – | – | – | – | · | ·
CCn1nc(C)c(CN2CCC(C(=O)Nc3cccc(-c4cccc(F)c4)c3)CC2)c1C | – | – | – | – | – | · | ·
CN1CCN(S(=O)(=O)c2ccc(-c3ccc(Cl)cc3)cc2)CC1 | 13 | – | – | – | – | 46 | 13
Cc1ccccc1S(=O)(=O)N(C)C[C@@H]1OCc2ccccc2-c2c(n(C)c3ccccc23)C(=O)N([C@H](C)CO)C[C@@H]1C | 20 | · | · | · | · | – | 10
CC1([N+](=O)[O-])COC(C=Cc2ccccc2)OC1 (stereo not given) | – | – | · | – | · | · | ·
COc1ccc([N+](=O)[O-])cc1Nc1c2ccccc2nc2ccccc12 | 9.3 | – | – | – | – | – | 21
Cc1cc(NC(=O)CN(C)S(=O)(=O)c2cccc(Cl)c2)no1 | – | – | – | – | – | · | ·
O=C(CCc1ccccc1)NC1(Cc2ccccc2)CCN(CCCc2ccccc2)C1=O (stereo not given) | – | – | – | – | – | · | ·
Cc1ccc(N2C(=O)c3ccccc3C2C(=O)c2ccc(C)c(C)c2O)cc1 (stereo not given) | – | – | – | – | – | · | ·
Cc1cc(NCCCn2ccnc2)n2ncc(-c3ccccc3)c2n1 | – | – | – | – | – | · | ·
NS(=O)(=O)c1ccc(CCNC(=O)CCCCCn2c(=S)[nH]c3ccc(Br)cc3c2=O)cc1 | – | – | – | – | – | · | ·
Nc1nc(N)nc(-c2cc(F)ccc2O)n1 | 12 | – | – | – | – | 67 | 42
CC1(C)C2CCC(C2)C1C/C=N/NC(N)=S (stereo not given) | – | – | – | – | – | · | ·
Cc1ccc2nc3c(cc(S(=O)(=O)c4ccccc4)c(=N)n3Cc3ccco3)c(=O)n2c1 | 9.3 | – | – | – | – | 22 | –
C/C(=N\Nc1nc2ccccc2[nH]1)c1ccc(C)o1 | 8.4 | – | 76.5 | – | – | 120.7 | 36.1
CN(CC(=O)Nc1ccc(Cl)c(C(F)(F)F)c1)C(=O)CCCNC(=O)c1ccc(Cl)cc1 | 14.8 | – | – | – | – | 65.4 | 25.9
CCc1cccc(CC)c1NC(=O)COC(=O)c1ccc2c(c1)S(=O)(=O)c1ccccc1C2=O | 14 | – | – | – | – | 26 | –
CN(CC(=O)Nc1ccc(Cl)c(C(F)(F)F)c1)C(=O)CCNC(=O)c1ccco1 | – | – | – | – | – | · | ·
COc1ccc(OC)c(NC(=O)C2CCCN(S(=O)(=O)c3c(C)nn(C)c3C)C2)c1 (stereo not given) | 14.1 | · | – | · | – | – | 9.3
SMILES | FXN GAA850 act | SR-BI DiI inh | AHR activator | SR-BI DiI-HDL act | JMJD2C inh | GAA30 counter | GAA850 confirm
O=C(O)CN1C(=O)/C(=C\c2cccc(OCc3ccc(Cl)cc3)c2)SC1=S | – | – | – | – | – | · | ·
O=C(N/N=C/C(Br)=C/c1ccccc1)c1cnccn1 | 8.9 | – | – | – | – | 107.3 | 39.4
Cc1ccccc1S(=O)(=O)Cc1ccc(C(=O)N2CCN(c3ncccn3)CC2)o1 | – | – | – | – | – | · | ·
CN(C)c1ccc(NC(=O)c2sc(SCC(=O)Nc3ccc(Br)cc3)nc2N)cc1 | – | – | – | – | – | · | ·
O=C1CC(c2ccco2)Sc2nc3ccccc3n21 (stereo not given) | 8.3 | – | – | – | – | 84 | 22
C=CCNC(=O)c1ccccc1NC(=O)c1ccccc1C | – | – | – | – | – | · | ·

Screening results from PubChem.
